Screening results deposited in PubChem by several laboratories.
PTK2B oligo ant: antagonists of Pyk2 self-association, primary screen, Q293 cells, FERM NanoBiT luminescence, HTS; Protein-tyrosine kinase 2-beta (Homo sapiens), Q14289; hits give low values; z-score (the deposit names both 25 µM and 10 µM); hit rate 0.83% among 99,000; AID 1347419, 2020;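 active = Z-score of -3 or lower, scaled per plate to the spread of control and sample wells; inactive = z-score above -3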;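 note: negative z-score means lost luminescence so less FERM oligomerization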
Cav3 T inh: Cav3.2 calcium influx blockers – cell-based, Fluo-4 calcium fluorescence, FDSS, MLSMR library, primary screen; Voltage-dependent T-type calcium channel subunit alpha-1H (Homo sapiens), O95180; Cav3.2-expressing cells; hits give low values; B-score at 10 µM; hit rate 4% among 100,000; AID 449739, 2010;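 active = single-dose well whose peak fluorescence ratio is a statistical outlier from its plate by either plate-standardised score or position-corrected B-score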
E coli WT exp: growth inhibitors of wild-type E. coli, primary screen, strain BW25113, expanded library, OD600 | growth inhibition, % at 100 µM | hit rate 0.15% among 98,000 | OD600 absorbance;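 active = growth inhibition above about 50% at one test dose, limit read from the data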;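 note: growth measured after 20 h incubation at 37 °C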
PostGolgi yeast: phenotypic screen on post-Golgi transport, primary screen; post-Golgi transport phenotypic cell assay; inhibition, % at 10 µM; hit rate 0.9% among 98,000; AID 739, 2007;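 note: yeast cells grown in 1536-well plates; yeast grown about 18 h at 30C before absorbance read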
tolC growth inh: growth inhibitors of E. coli tolC mutant, primary screen, strain BW25113 ΔtolC::kan, 384-well | OD615 | growth inhibition, % at 10 µM (by protocol) | hit rate 2.2% among 65,000 | AID 573, 2007;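 active = growth inhibition at or above a cutoff equal to the mean over every tested compound plus 3 SD, cut at about 60% in these data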;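 note: growth measured after 20 h incubation at 37 °C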
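Test system: E. coli BW25113 ΔtolC::kan bacteria | Medium: Kanamycin-containing LB broth (50 µg/mL) | Dosing: One dose of 10 µM final | Times: 20 h incubation with compound, 37 °C | Detection: Optical density read at 615 nm | Read-out basis: Percent growth inhibition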
PostGolgi ctrl: growth inhibition of yeast control strain, primary screen, counter-screen for post-Golgi transport modulator project; inhibition, % at 10 µM; efflux-deficient yeast background strain, growth absorbance A615, 16 h; hit rate 5% among 98,000
An asterisk follows results filed as active; · = not tested or not shown. Sampled rows, rich in hits. Any-hit rate of the full collection: about 8.7%. Cut-off read from the data, not from the text of the source, unless noted: active = inhibition above about 30%; inactive = the rest.

SMILES	PTK2B oligo ant	Cav3 T inh	E coli WT exp	PostGolgi yeast	tolC growth inh	PostGolgi ctrl
O=c1c2ccccc2c(-c2ccccc2)nn1-c1cc(Cl)ccc1[N+](=O)[O-]	-1.3	-6.9*	-5	-5	·	28
FC(F)(F)c1cccc(N2CCN(CC3CC=CCC3)CC2)c1 (stereo not drawn)	0.28	·	5	0	·	6
Cc1ccccc1OCCCCCn1ccnc1	-0.31	-0.18	26	9	19	5
CCCNC(=O)c1ccc(SC)cc1OC	-0.1	·	2	-8	-1	18
CCOP(=O)(OCC)c1nc(/C=C/c2ccccc2)oc1NCc1ccc(OC)cc1	-0.66	-5.6*	-12	0	·	6
Cc1ccc(C(=O)Nc2ccc(Cc3ccncc3)cc2)cc1[N+](=O)[O-]	-0.05	·	4	87*	·	50*
C=CCSc1nnc(NC(=O)CSc2nc3ccccc3o2)s1	1.7	·	0	7	40	3
COc1ccc(S(=O)(=O)NCCSc2ccc(C)cc2)cc1OC	0.45	-2.2	-7	-6	6	0
Cc1cc(Cl)cc(C)c1OCCCCn1ccnc1	-0.39	-0.52	24	20	92*	3
CC/C(=C\C(=O)c1ccncc1)Nc1ccc(Br)cc1	-0.55	-1.1	8	34*	·	37*
COc1ccc(CSc2n[nH]c(C)n2)cc1Br	-0.49	1.2	7	17	11	9
Cn1c(C(=O)N2CCCC(C(=O)NCc3ccc4c(c3)OCO4)C2)cc2sccc21 (stereo not drawn)	·	-2.6	2	4	18	7
C[C@@H]1CCC[C@]2(O[C@H](CCO)C[C@@H](O)[C@@H]2O)O1	·	-0.088	·	·	·	·
CCN1C(=S)SC(=O)C1=C1C=C(C)OC(C)=C1	-2.4	-0.15	1	1	-6	2
O=C(CSc1c[nH]c2ccccc12)N1CCOCC1	-0.09	0.3	1	0	-12	9
CCOC(=O)/C=C1\SCC(=O)N1CC(=O)Nc1ccc(C(C)C)cc1	-0.59	-3.8*	5	-2	·	9
CCN(CC)c1ccc(/C=c2\sc3nnc(-c4ccccc4Cl)n3c2=O)cc1	-1.7	-4.7*	-33	-4	·	11
CC(C)(C)NC(=O)[C@@H]1C[C@@H]2CCCC[C@@H]2CN1C[C@@H](O)[C@H](Cc1ccccc1)NC(=O)[C@H](CC(N)=O)NC(=O)c1ccc2ccccc2n1	·	-5.6*	·	·	·	·
O=C(Nc1nccs1)Oc1ccccc1	-1.3	0.43	7	-5	-19	37*
CCC(CC)C(=O)Nc1cccc(C(=O)c2ccccc2)c1	-0.98	-1.2	10	-1	·	14
CC(SCc1ccccc1)C(=O)Nc1ccc2c(c1)OCO2 (stereo not drawn)	2.1	-2.5	-2	-3	·	19
N=c1c2c(n(Cc3ccc(F)cc3)c3c1CCC3)CCC2	-0.36	-0.61	-1	13	15	-1
COc1ccc(C)cc1-n1nnnc1SCC1CCCO1 (stereo not drawn)	0.84	0.47	-10	-26	·	19
CSc1nc2nccc(-c3ccc(Oc4ccccc4)cc3)n2n1	1.1	0.72	-3	-1	·	33*
COc1ccc(/C(C#N)=C/c2c(-c3ccc(Cl)cc3)nc3c(C)cccn23)cc1	-0.47	-5.8*	-8	-22	·	29
SMILES	PTK2B oligo ant	Cav3 T inh	E coli WT exp	PostGolgi yeast	tolC growth inh	PostGolgi ctrl
COc1cccc(-c2nnc(NC(=O)c3ccccc3Br)o2)c1	·	-0.46	·	·	72*	·
Nc1c(S(=O)(=O)c2cccs2)c2nc3ccccc3nc2n1/N=C/c1cccc(O)c1	-3.2*	-1.4	-6	6	-7	10
c1ccc(COn2nnc3ccccc32)c(COn2nnc3ccccc32)c1	-1.9	-4.8*	-13	0	38	27
CCCCc1nc(NCC2CCCO2)c(C#N)c2c1COC(C)(C)C2 (stereo not drawn)	-1.9	-0.089	2	2	-3	96*
COc1ccc(CNC(=O)C2CCN(S(=O)(=O)c3cccc4cccnc34)CC2)cc1	·	·	·	·	-3	·
COCCn1c(=S)[nH]c2cc(C(=O)N3CCN(c4ccc(F)cc4)CC3)ccc2c1=O	1.3	-0.029	-1	2	8	13
Clc1ccc(OCc2nnc(SCCN3CCCCC3)n2Cc2ccco2)cc1	0.16	0.15	2	-1	24	-5
